We go through 10 compounds from ChEMBL document CHEMBL1150579, “Anti-lipid-peroxidative principles from Tournefortia sarmentosa” (J Nat Prod, 2002).

Assay [1] is described as follows: Antioxidant activity against Cu2+-induced lipid peroxidation in human plasma LDL preincubated for 1 hr before Cu2+ challenge. It counts as functional, cell-free. In short, it runs like this:
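LDL from fasting plasma of healthy adult men not taking vitamin supplements. LDL was preincubated with compound at 37 °C for 1 h. Oxidation was started with CuSO4 (final 10 µM) and run for 2 h at 37 °C, shaken at 120 rpm. Conjugated dienes in the supernatant were read at 232 nm. IC50 is the concentration giving 50% inhibition of diene formation, taken from concentration curves.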

Assay [2] is described as follows: Antioxidant activity against Cu2+-induced lipid peroxidation in human plasma LDL preincubated for 1 hr before Cu2+ challenge relative to probucol. Type of assay: functional, cell-free. In short, it runs like this: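 Same Cu2+-induced human LDL assay as above, with 1 h compound preincubation, 10 µM CuSO4 for 2 h at 37 °C, and conjugated dienes read at 232 nm. Probucol (10 µM, in 10% ethanol) was the positive control, with its potency set at 1.0. Relative potency = IC50(probucol)/IC50(compound).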

The term IC50 denotes the midpoint of a concentration-inhibition curve. A high value points to weaker potency. In assay [1], `O=C(/C=C/c1ccc(O)c2c1[C@H](C(=O)O)[C@@H](c1ccc(O)c(O)c1)O2)O[C@H](Cc1ccc(O)c(O)c1)C(=O)O` [LITHOSPERMIC ACID] returned a half-inhibitory concentration (IC50) of 1000 nM. The Activity in assay [2] was determined as 4.3.

As for `O=C(/C=C/c1ccc(O)c(O)c1/C=C/c1ccc(O)c(O)c1)O[C@H](Cc1ccc(O)c(O)c1)C(=O)O` [SALVIANOLIC ACID A], in assay [1], the half-inhibitory concentration (IC50) is 590 nM. Besides, the Activity in assay [2] was found to be 7.3.

`CC(C)(Sc1cc(C(C)(C)C)c(O)c(C(C)(C)C)c1)Sc1cc(C(C)(C)C)c(O)c(C(C)(C)C)c1` [PROBUCOL] displayed a half-maximal inhibitory concentration (IC50) in assay [1] of 4300 nM.

`O=Cc1ccc(O)c2oc(-c3ccc(O)c(O)c3)cc12` [TOURNEFOLAL] had a half-inhibitory concentration (IC50) in assay [1] of 4700 nM. Also, the Activity in assay [2] amounted to 1.09.

As for `O=C(/C=C/c1ccc(O)c(O)c1)O[C@H](Cc1ccc(O)c(O)c1)C(=O)O` [ROSMARINIC ACID], it took 1810 nM to reach half-maximal inhibition in assay [1] (IC50). The compound further registered an Activity in assay [2] of 2.2.

Take `O=C(O)/C=C/c1ccc(O)c2c1C=Cc1cc(O)c(O)cc1O2` [TOURNEFOLIC ACID B]: in assay [1], half-maximal inhibition (IC50) was put at 2320 nM. Besides, the Activity in assay [2] stood at 1.9.

Turning to `O=C(O)/C=C/c1ccc(O)c(O)c1/C=C/c1ccc(O)c(O)c1` [SALVIANOLIC ACID F], it took 5440 nM to reach half-maximal inhibition in assay [1] (IC50). The compound further had an Activity in assay [2] of 0.8.

`CCOC(=O)/C=C/c1ccc(O)c2c1C=Cc1cc(O)c(O)cc1O2` [TOURNEFOLIC ACID B ETHYL ESTER] returned a 50% inhibitory concentration (IC50) in assay [1] of 510 nM. In assay [2], this compound came in with an Activity of 8.6.

Compound `O=C(/C=C/c1ccc(O)c2c1C=Cc1cc(O)c(O)cc1O2)O[C@H](Cc1ccc(O)c(O)c1)C(=O)O` [ISOSALVIANOLIC ACID C] had a half-maximal inhibitory concentration (IC50) in assay [1] of 2720 nM. In assay [2], this compound had an Activity of 1.6.

Regarding `O=C(O)/C=C/c1ccc(O)c2oc(-c3ccc(O)c(O)c3)cc12` [TOURNEFOLIC ACID A], the IC50 in assay [1] came to 4810 nM. Moreover, the Activity in assay [2] stood at 1.1.
